Our source for the inhibition, Ki and Ratio Ki values is ChEMBL document CHEMBL3351751, “Tricyclic pyrazoles part 7. Discovery of potent and selective dihydrothienocyclopentapyrazole derived CB2 ligands” (Eur J Med Chem, 2014).

SMILES strings stand for the structures. Active and inactive are the calls of the source. The rule behind the calls is not given here.

Assay [1] deals with Cannabinoid receptor 2 (Homo sapiens) (UniProt P34972). In words: Inhibition of CB2 receptor in HL60 cells assessed as inhibition of ERK1/2 phosphorylation after 15 mins by Western blotting analysis. It counts as cell-based. Conditions: HL-60. Background: A western blot detects proteins with antibodies after separation by electrophoresis.
For a further assay, the target named is Cannabinoid receptor 2 (Mus musculus, UniProt P47936). Description: Displacement of [3H]-CP55940 from CD1 mouse spleen CB2 receptor by liquid scintillation counting. The procedure, abridged:
(§1)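 Male CD1 mouse tissue homogenised in ice-cold TME buffer (50 mM Tris–HCl, 1 mM EDTA, 3.0 mM MgCl2, pH 7.4); membranes (30–80 µg protein) incubated with 0.5–1 nM [3H]-CP-55,940, 1 h, 30 °C, with 5 mg/mL fatty acid-free BSA. Non-specific binding with 1 µM CP-55,940. GF/C filtration. Triplicate, ≥5 independent experiments; IC50 by sigmoid fit converted to Ki.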
(Loss of bound radioactivity is the signal in a displacement assay; it reports binding, not function.)

Another assay addresses Cannabinoid receptor 1 (Mus musculus, UniProt P47746). In words: Displacement of [3H]-CP55940 from CD1 mouse brain (minus cerebellum) CB1 receptor by liquid scintillation counting. It counts as tissue-based. In a few lines:
as §1

The species named for the next assay is Mus musculus. Description: Selectivity ratio of Ki for CD1 mouse brain (minus cerebellum) CB1 receptor to Ki for CD1 mouse spleen CB2 receptor. It counts as tissue-based.

Chain of Cannabinoid receptor 2 (Homo sapiens) (P34972 whole entry): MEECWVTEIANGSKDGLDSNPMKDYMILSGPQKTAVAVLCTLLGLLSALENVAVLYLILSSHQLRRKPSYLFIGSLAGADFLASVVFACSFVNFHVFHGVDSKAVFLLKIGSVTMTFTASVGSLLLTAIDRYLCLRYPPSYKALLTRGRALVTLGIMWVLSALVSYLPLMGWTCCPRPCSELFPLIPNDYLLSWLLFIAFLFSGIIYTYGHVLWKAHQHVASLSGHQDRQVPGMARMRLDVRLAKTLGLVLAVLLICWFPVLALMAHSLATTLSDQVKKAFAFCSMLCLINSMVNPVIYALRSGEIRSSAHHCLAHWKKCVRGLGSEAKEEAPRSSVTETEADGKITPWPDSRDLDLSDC
Chain of Cannabinoid receptor 2 (P47936 whole entry): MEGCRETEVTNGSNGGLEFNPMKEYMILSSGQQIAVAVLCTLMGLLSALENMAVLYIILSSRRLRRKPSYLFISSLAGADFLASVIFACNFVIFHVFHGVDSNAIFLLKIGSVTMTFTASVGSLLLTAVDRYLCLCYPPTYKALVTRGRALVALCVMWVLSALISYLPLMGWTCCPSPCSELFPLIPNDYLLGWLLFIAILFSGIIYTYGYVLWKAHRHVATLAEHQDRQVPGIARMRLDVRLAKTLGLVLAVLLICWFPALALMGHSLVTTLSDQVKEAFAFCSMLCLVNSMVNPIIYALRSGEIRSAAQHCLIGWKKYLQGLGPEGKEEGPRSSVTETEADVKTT
Chain of Cannabinoid receptor 1 (P47746 whole entry): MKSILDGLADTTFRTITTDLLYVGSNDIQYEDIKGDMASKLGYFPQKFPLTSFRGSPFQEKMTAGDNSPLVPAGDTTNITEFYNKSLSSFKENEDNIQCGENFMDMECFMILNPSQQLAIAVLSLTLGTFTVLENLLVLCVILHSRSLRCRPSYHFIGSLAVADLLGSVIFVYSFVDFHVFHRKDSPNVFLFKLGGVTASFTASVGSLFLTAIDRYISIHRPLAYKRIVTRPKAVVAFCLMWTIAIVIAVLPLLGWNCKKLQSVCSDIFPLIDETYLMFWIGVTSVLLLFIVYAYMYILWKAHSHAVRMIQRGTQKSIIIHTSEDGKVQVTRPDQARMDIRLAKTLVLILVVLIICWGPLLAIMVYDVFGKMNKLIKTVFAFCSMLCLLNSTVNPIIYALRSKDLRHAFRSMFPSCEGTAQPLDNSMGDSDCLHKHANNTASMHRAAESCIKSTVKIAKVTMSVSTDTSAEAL

Turning to `Cc1c(C(=O)c2cccc3ccccc23)c2cccc3c2n1[C@H](CN1CCOCC1)CO3`, in assay [1], the inhibition entry was “Active”.

As a reminder, the Ki is a measure of affinity in units of concentration, obtained from inhibition or displacement. With `Cc1cc2c(s1)Cc1c(C(=O)NN3CCCC3)nn(-c3ccc(Cl)cc3Cl)c1-2`, the Ki at Cannabinoid receptor 2 was 38.3 nM; at Cannabinoid receptor 1, 1390 nM. For the same compound, the inhibition result in assay [1] is “Active”. In addition, the Ratio Ki in the assay listed under Mus musculus turned out to be 36.2.

With `Cc1cc2c(s1)Cc1c(C(=O)NC3C[C@@H](C)CC[C@@H]3C(C)C)nn(-c3ccc(Cl)cc3Cl)c1-2` (stereo partly specified), the figures for the Ki on Cannabinoid receptor 2 and on Cannabinoid receptor 1 were 5.1 nM and 6.5 nM, respectively. For the same compound, in assay [1], the inhibition result was “Active”. For the same compound, the Ratio Ki in the assay filed under Mus musculus was 1.3.

In the case of `Cc1ccc(Cn2nc(C(=O)NN3CCCCC3)c3c2-c2c(C)csc2C3)cc1`, the results for the Ki at Cannabinoid receptor 2 and at Cannabinoid receptor 1 were 125 nM and 377 nM, respectively. Also, the inhibition result in assay [1] is “Active”. For the same compound, the Ratio Ki in the assay listed under Mus musculus was found to be 3.

Take `Cc1ccc(Cn2nc(C(=O)NC3C(C)(C)C4CC[C@@]3(C)C4)c3c2-c2c(C)csc2C3)cc1` (stereo partly specified): the figures for the Ki at Cannabinoid receptor 2 and on Cannabinoid receptor 1 were 2.4 nM and 420 nM, respectively. The inhibition result in assay [1] was “Active”. The Ratio Ki in the assay listed under Mus musculus came out at 175.

For `Cc1cc2c(s1)Cc1c(C(=O)NN3CCCCCC3)nn(-c3ccc(Cl)cc3Cl)c1-2`, the inhibition constant Ki at Cannabinoid receptor 2 amounted to 1.1 nM; at Cannabinoid receptor 1, 442 nM. Further, the inhibition entry in assay [1] was “Active”. The Ratio Ki in the assay listed under Mus musculus was found to be 402.

Consider `Cc1csc2c1-c1c(c(C(=O)NN3CCOCC3)nn1-c1ccc(Cl)cc1Cl)C2`, for which the results for the Ki at Cannabinoid receptor 2 and at Cannabinoid receptor 1 were 747 nM and 4700 nM, respectively. In addition, in assay [1], the inhibition entry was “Active”. In the assay listed under Mus musculus, the Ratio Ki is 6.3.

For `Cc1ccc(Cn2nc(C(=O)NC3C[C@@H](C)CC[C@@H]3C(C)C)c3c2-c2c(C)csc2C3)cc1` (stereo partly specified), the Ki on Cannabinoid receptor 2 was 2.7 nM; on Cannabinoid receptor 1 it was 160 nM. Also, in assay [1], the inhibition entry was “Active”. The Ratio Ki in the assay filed under Mus musculus turned out to be 59.3.

As to `Cc1ccc(Cn2nc(C(=O)NC3CCCCC3)c3c2-c2c(C)csc2C3)cc1`, the Ki at Cannabinoid receptor 2 was determined as 191 nM; on Cannabinoid receptor 1, 1980 nM. The inhibition entry in assay [1] is “Active”. For the same compound, in the assay filed under Mus musculus, the Ratio Ki is 10.4.

On to `Cc1cc2c(s1)Cc1c(C(=O)NN3CCCCC3)nn(-c3ccc(Cl)cc3Cl)c1-2`, for which the results for the Ki at Cannabinoid receptor 2 and on Cannabinoid receptor 1 were 2.3 nM and 440 nM, respectively. Also, in assay [1], the inhibition entry is “Active”. The Ratio Ki in the assay filed under Mus musculus worked out at 191.

As for `Cc1ccc(Cn2nc(C(=O)NN3CCCC3)c3c2-c2c(C)csc2C3)cc1`, the Ki on Cannabinoid receptor 2 is 515 nM; at Cannabinoid receptor 1, 4500 nM. Also, the inhibition entry in assay [1] was “Active”. Further, the Ratio Ki in the assay filed under Mus musculus is 8.7.

As for `Cc1ccc(Cn2nc(C(=O)NN3CCCCCC3)c3c2-c2c(C)csc2C3)cc1`, the Ki at Cannabinoid receptor 2 stood at 69 nM; on Cannabinoid receptor 1 it was 1280 nM. For the same compound, the inhibition result in assay [1] is “Active”. Moreover, the Ratio Ki in the assay listed under Mus musculus came to 18.5.

On to `Cc1ccc(Cn2nc(C(=O)NN3CCOCC3)c3c2-c2c(C)csc2C3)cc1`, for which the figures for the Ki on Cannabinoid receptor 2 and at Cannabinoid receptor 1 were 1760 nM and 4500 nM, respectively. Besides, in assay [1], the inhibition result is “Active”. Besides, the Ratio Ki in the assay filed under Mus musculus worked out at 2.6.

For the compound `Cc1csc2c1-c1c(c(C(=O)NN3CCCC3)nn1-c1ccc(Cl)cc1Cl)C2`, the Ki amounted to 817 nM on Cannabinoid receptor 2 and 4730 nM on Cannabinoid receptor 1. Further, the inhibition result in assay [1] is “Active”. Moreover, the Ratio Ki in the assay listed under Mus musculus was found to be 5.8.

In the case of `Cc1csc2c1-c1c(c(C(=O)NC3C(C)(C)C4CC[C@@]3(C)C4)nn1-c1ccc(Cl)cc1Cl)C2` (stereo partly specified), the inhibitory constant (Ki) at Cannabinoid receptor 2 was 5.3 nM; at Cannabinoid receptor 1 it was 2240 nM. Also, in assay [1], the inhibition entry was “Active”. Moreover, the Ratio Ki in the assay listed under Mus musculus is 424.

`Cc1cc2c(s1)Cc1c(C(=O)NC3CCCCC3)nn(-c3ccc(Cl)cc3Cl)c1-2`: the Ki on Cannabinoid receptor 2 turned out to be 7.2 nM; on Cannabinoid receptor 1, 447 nM. Also, in assay [1], the inhibition result is “Active”. In addition, the Ratio Ki in the assay listed under Mus musculus was found to be 62.1.

As to `Cc1ccc(Cn2nc(C(=O)NC3C[C@@H](C)CC[C@@H]3C(C)C)c3c2-c2cc(C)sc2C3)cc1` (stereo partly specified), the Ki at Cannabinoid receptor 2 was 4.8 nM; at Cannabinoid receptor 1 it was 180 nM. Besides, in assay [1], the inhibition entry is “Active”. Moreover, the Ratio Ki in the assay listed under Mus musculus stood at 37.5.

With `Cc1csc2c1-c1c(c(C(=O)NN3CCCCCC3)nn1-c1ccc(Cl)cc1Cl)C2`, the Ki at Cannabinoid receptor 2 was determined as 321 nM; on Cannabinoid receptor 1, 3800 nM. In addition, the inhibition entry in assay [1] is “Active”. Also, the Ratio Ki in the assay listed under Mus musculus was 11.8.

Take `Cc1csc2c1-c1c(c(C(=O)NN3CCCCC3)nn1-c1ccc(Cl)cc1Cl)C2`: the inhibition constant (Ki) came out at 578 nM at Cannabinoid receptor 2 and 3920 nM on Cannabinoid receptor 1. The inhibition entry in assay [1] is “Active”. In addition, in the assay filed under Mus musculus, the Ratio Ki is 6.8.

In the case of `Cc1csc2c1-c1c(c(C(=O)NC3C[C@@H](C)CC[C@@H]3C(C)C)nn1-c1ccc(Cl)cc1Cl)C2` (stereo partly specified), the results for the Ki on Cannabinoid receptor 2 and at Cannabinoid receptor 1 were 6.7 nM and 3260 nM, respectively. Moreover, in assay [1], the inhibition entry was “Active”. In addition, in the assay filed under Mus musculus, the Ratio Ki was found to be 486.

For the compound `Cc1csc2c1-c1c(c(C(=O)NC3CCCCC3)nn1-c1ccc(Cl)cc1Cl)C2`, the Ki stood at 501 nM at Cannabinoid receptor 2 and 3080 nM on Cannabinoid receptor 1. Also, the inhibition entry in assay [1] is “Active”. Also, the Ratio Ki in the assay listed under Mus musculus was 6.1.
